# Compound activity as filed in PubChem.
# OX1R antag-1: antagonists of human orexin 1 receptor (OX1R). O43613. hit rate 1.8% among 330,000. inhibition, % at 6.6 µM. OX1R-expressing cells, FRET antagonist read-out. AID 485270; in the data active = inhibition mostly above about 38%, no sharp cut-off; inactive = mostly below about 40%;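 note: 0% = agonist challenge alone and 100% = reference antagonist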
# Target sequence (O43613 whole entry, looked up): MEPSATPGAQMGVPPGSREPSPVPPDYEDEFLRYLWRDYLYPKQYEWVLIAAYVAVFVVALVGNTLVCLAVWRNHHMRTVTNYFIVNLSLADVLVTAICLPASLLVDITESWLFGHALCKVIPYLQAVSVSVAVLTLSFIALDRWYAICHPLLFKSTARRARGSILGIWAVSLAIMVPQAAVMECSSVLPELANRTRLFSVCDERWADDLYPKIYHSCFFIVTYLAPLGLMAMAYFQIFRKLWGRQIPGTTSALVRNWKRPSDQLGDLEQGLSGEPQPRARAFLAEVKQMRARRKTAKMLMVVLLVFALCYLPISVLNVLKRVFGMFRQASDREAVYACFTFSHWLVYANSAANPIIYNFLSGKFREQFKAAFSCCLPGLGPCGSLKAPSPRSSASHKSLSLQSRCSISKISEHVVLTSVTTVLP
# OX1R antag-2: blocks the human orexin 1 receptor. O43613. inhibition, % at 5 µM. CHO/OX1R cells, Fluo-8 calcium fluorescence, orexin A. hit rate 0.43% among 330,000;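 active = inhibition above its plate's threshold, mean inhibition of all tested compounds on the plate plus 3 SD, cut at about 37% in these data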;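 note: 0% = orexin A challenge wells and 100% = SB-334867-A antagonist wells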
# TAAR1 agonist: agonists of human TAAR1; CHO RD-HGA16 TAAR1, Fluo-8 calcium fluorescence; vehicle wells 0%, saturating PEA agonist 100%; activation, % at 3 µM; hit rate 0.99% among 360,000; AID 624467;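 active = activation above the mean activation of all test compounds in the run plus 3 SD, cut at about 38% in these data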
# Target sequence (Q96RJ0 whole entry, looked up): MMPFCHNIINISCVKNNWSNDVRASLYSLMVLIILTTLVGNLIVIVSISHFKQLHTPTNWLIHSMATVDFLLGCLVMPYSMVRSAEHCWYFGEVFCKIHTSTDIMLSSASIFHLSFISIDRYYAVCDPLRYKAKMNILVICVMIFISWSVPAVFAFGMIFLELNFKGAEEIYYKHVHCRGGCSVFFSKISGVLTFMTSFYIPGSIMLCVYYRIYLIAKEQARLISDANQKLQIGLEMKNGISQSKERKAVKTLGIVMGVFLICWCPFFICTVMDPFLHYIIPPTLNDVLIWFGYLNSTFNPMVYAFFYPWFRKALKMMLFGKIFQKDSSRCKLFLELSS
#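 Test system: RD-HGA16 (CHO) cells co-expressing Gα16 and hTAAR1 | Doses: Single dose, 3 µM | Schedule: 17-24 h seeding, 75 min 37 °C dye, 30 min RT | Evaluation: % activation from peak over basal fluorescence ratio, DMSO-to-PEA scaled | Technique: Kinetic Fluo-8 calcium fluorescence | Benchmarks: Low control DMSO, high control PEA (EC100)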
# TAAR1 antag: antagonists of human TAAR1; Q96RJ0; CHO RD-HGA16 TAAR1, Fluo-8 calcium fluorescence, antagonist; inhibition, % at 3 µM; hit rate 1.5% among 360,000; AID 624466;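 active = inhibition above a per-plate cutoff, the mean inhibition of test compounds on that plate plus 3 SD, cut at about 49% in these data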;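 note: 0% = DMSO plus EC80 beta-PEA response and 100% = DMSO alone without agonist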
#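 Test system: hTAAR1-expressing CHO RD-HGA16 cells, Gα16-coupled; Probe or stimulus: EC80 β-phenethylamine stimulus; Compound dosing: single nominal final test compound concentration of 3 µM; Timing: 140 s kinetic read after compound, 140 s after agonist; Signal: Fluo-8 calcium-sensitive fluorescence; Measure: % inhibition of agonist calcium response; Controls: DMSO and EC80 PEA controls.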
# GPR7 antag: human neuropeptides B/W receptor 1 antagonism; P48145; GPR7-expressing cells, fluorescence antagonist assay; inhibition, % at 4.4 µM; hit rate 1.1% among 290,000; in the data active = inhibition above about 16%, passing the limit was not always enough;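 note: cells stimulated with the agonist NPW; 0% = agonist with vehicle and 100% = vehicle without agonist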
# CHO parental Ca: counter-screen: ATP calcium response change in parental CHO cells; parental CHO-K1, ATP-induced calcium, Fluo-8 fluorescence; inhibition, % at 5.6 µM; hit rate 0.63% among 330,000; AID 463079;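 active = inhibition above that plate's mean sample inhibition plus 3 SD, cut at about 26% in these data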;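 note: 0% = ATP-challenged DMSO wells and 100% = DMSO wells without ATP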
#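 Test system: parental CHO cells; detection: calcium-sensitive Fluo-8 fluorescence; evaluation: percent inhibition of calcium signal; also added: ATP as calcium-mobilizing challenge; repeats: one well per compound; control set: ATP-challenged DMSO wells low, unchallenged DMSO wells high; compound: single nominal dose of 5.6 µM per compound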
# TAAR1 ag confirm: human TAAR1 agonism, confirmed; activation, % at 3 µM; AID 651783; CHO RD-HGA16 TAAR1, Fluo-8 calcium fluorescence; scaled: DMSO 0%, maximal phenethylamine 100%; hit rate 82% among 2,400; shares compounds with TAAR1 agonist;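 active = activation above a cutoff set at the run's mean compound activation plus 3 SD, cut at about 39% in these data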
# Ga16 nonsel ag: nonselective agonist in parental cells, TAAR1 agonist counter-screen; shares compounds with TAAR1 agonist; CHO-Ga16 parental, Fluo-8 calcium fluorescence; normalized to maximal ATP response, DMSO zero; activation, % at 3 µM; hit rate 50% among 2,400; AID 651787;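 active = activation above the run cutoff, the mean activation over all tested wells plus 3 SD, cut at about 12% in these data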;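 note: 0% = DMSO wells and 100% = maximal ATP response on the peak over basal ratio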
# TAAR1 desensitize: counter-screen for human TAAR1 agonists: agonists that desensitize TAAR1 | inhibition, % at 3 µM | AID 651951 | hit rate 46% among 2,400 | CHO RD-HGA16 hTAAR1, Fluo-8 calcium, beta-PEA response inhibition | shares compounds with TAAR1 agonist;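 active = inhibition above the run cutoff, the mean inhibition of all test compounds plus 3 SD, cut at about 49% in these data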;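 note: beta-PEA stimulus applied at its EC80; loss of beta-PEA calcium signal after compound pretreatment read as receptor desensitization; 0% = DMSO with beta-PEA at EC80 and 100% = DMSO alone without agonist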
# Ga16 antag count: nonselective Ga16 antagonist in TAAR1 agonist counter-screen; shares compounds with TAAR1 agonist; CHO-Ga16 ATP-induced calcium, Fluo-8 fluorescence; inhibition, % at 3 µM; hit rate 39% among 2,400;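 active = inhibition above the plate's mean compound inhibition plus 3 SD, computed per plate, cut at about 22% in these data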;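 note: 0% = EC80 ATP with DMSO and 100% = DMSO wells without ATP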
# Numbers without * were called inactive; . = no result shown. This is a sample that favours compounds with a hit; in the whole collection about 4.6% have one here.
SMILES,OX1R antag-1,OX1R antag-2,TAAR1 agonist,TAAR1 antag,GPR7 antag,CHO parental Ca,TAAR1 ag confirm,Ga16 nonsel ag,TAAR1 desensitize,Ga16 antag count
CN(C)c1ccc(C=NCC2COc3ccccc3O2)cc1 (configuration not stated),11.9,-8.2,75.3*,12.7,1.5,1.2,82.2*,3.7,59.2*,6.9
Nc1nc(/C=C/c2ccc(F)cc2)nc(-c2ccccc2O)n1,32.4,-19.4,-1.4,26.8,-3.9,-20.4,.,.,.,.
Cc1cc(C(=O)COC(=O)c2ccc(N)c([N+](=O)[O-])c2)c(C)n1Cc1ccc2c(c1)OCO2,5.3,-8.8,0.3,0.8,-5.3,-9.3,.,.,.,.
Cc1cc(Br)ccc1Nc1nc(N)nc(N)c1N=O,.,.,16.7,-14.3,.,.,.,.,.,.
CC(C)(C)OC(=O)NCCc1onc(-c2cccc([N+](=O)[O-])c2)c1C(=O)O,.,.,0.2,-12.8,.,.,.,.,.,.
CCOC(=O)[C@]12CCCC=C1N(Cc1ccccc1)C(=O)[C@H](CC(=O)NCc1cccs1)C2,.,.,-0.4,-2.8,.,.,.,.,.,.
Fc1ccccc1N1CCN(C(c2ccnc3ccccc23)c2nnnn2-c2ccc3c(c2)OCCO3)CC1 (configuration not stated),.,.,2.8,-21.7,.,.,.,.,.,.
N#C/C(=C/c1cn[nH]c1-c1cccc(Br)c1)C(=O)O,15.8,-10.5,70.8*,-1.5,-11.5,6.6,111.7*,51.7*,24.6,3.5
CCOC(=O)C1=CCN(S(=O)(=O)c2ccccc2C)C1c1ccc(Cl)cc1 (configuration not stated),.,.,6.2,44.5,.,.,.,.,.,.
CCOC(=O)C1=C[C@@H](C(C)(C)C)N(S(=O)(=O)c2ccc([N+](=O)[O-])cc2)[C@H]1c1cccc(Cl)c1,.,.,1.7,16.9,.,.,.,.,.,.
Clc1ccc(CSc2ncnc3c2ncn3C2CCCCO2)cc1 (configuration not stated),.,.,63.6*,36.8,.,.,14.7,11.0,9.6,13.7
O=C(COC(=O)Cn1cnc2ccccc2c1=O)Nc1ccc(Cl)cc1,12.5,-16.9,48.9*,13.6,-5.8,-17.3,65.5*,1.5,28.2,3.6
O=C(Nc1ccccc1)Nc1nnc([C@H]2C[C@H](O)[C@@H](CO)O2)s1,.,.,43.6*,1.3,.,.,57.3*,1.2,43.3,10.8
Cc1ccccc1NC(=S)c1ccc2ccccc2n1,6.2,-17.3,0.6,2.8,-12.6,-3.9,.,.,.,.
CC1=C(C(=O)N2CCOCC2)CC(CC(=O)NCCCCc2ccccc2)C(=O)N1Cc1ccc(F)cc1 (configuration not stated),.,.,6.8,-1.8,.,.,.,.,.,.
COC(=O)c1ccc(-c2ccc(CNCC(O)c3ccccc3)o2)cc1 (configuration not stated),12.0,-16.8,39.2*,1.6,-4.2,-16.6,26.0,4.7,14.2,4.7
O=C(O)[C@H](Cc1ccccc1)N1Cc2ccccc2C1=O,14.4,0.7,0.3,-14.2,-7.3,3.4,.,.,.,.
CCOc1ccc(C=NCC(O)c2ccccc2)cc1 (configuration not stated),4.9,-3.8,93.7*,75.8*,-0.3,-7.7,105.7*,1.1,88.4*,-0.5
CCOc1cc(CNCCc2ccc(S(N)(=O)=O)cc2)ccc1OCc1ccc(Cl)cc1,13.5,76.8*,68.6*,47.2,51.1*,61.1*,84.6*,46.0*,91.3*,71.9*
N/C(Cc1cccc2ccccc12)=N\OC(=O)c1ccc(Br)o1,.,.,91.0*,38.2,-3.0,.,88.8*,1.4,79.7*,3.3
OC(c1cc(C(F)(F)F)nc2c(C(F)(F)F)cccc12)C1CCCCN1 (configuration not stated),0.7,-4.9,67.2*,50.2*,.,4.0,67.5*,43.6*,60.4*,53.8*
CC(C)(C)CC(C)(C)NCC(O)COc1ccc2c(c1)CCC2 (configuration not stated),8.1,-28.6,56.4*,-1.0,4.0,-23.4,20.2,11.7*,0.4,11.0
COc1ccc(NC(=O)C2CC(=O)OC2c2ccccc2)cc1 (configuration not stated),1.2,-9.7,50.6*,-7.4,-5.0,-3.3,1.5,1.3,2.9,12.1
COc1ccc(NC(=O)c2cc(Br)c(Br)s2)cn1,11.8,-30.4,71.0*,28.9,-2.8,-22.0,48.5*,42.1*,35.9,10.6
C(=NNc1nnn(Cc2ccccc2)n1)c1ccccc1,.,.,53.5*,22.0,.,.,7.6,1.5,4.2,6.0
SMILES,OX1R antag-1,OX1R antag-2,TAAR1 agonist,TAAR1 antag,GPR7 antag,CHO parental Ca,TAAR1 ag confirm,Ga16 nonsel ag,TAAR1 desensitize,Ga16 antag count
O=C(NCC1CCN(C(=O)C(=O)c2cc3ccccc3o2)CC1)c1cccnc1,.,.,0.4,-2.3,.,.,.,.,.,.
CCC(=O)NC(=S)Nc1ccc(NC(=O)c2ccc(OC)cc2)cc1,15.3,4.9,9.2,-5.0,-10.2,5.6,.,.,.,.
COc1ccc(-c2cc(C(=O)NCC(C)C)no2)cc1,19.7,-7.4,72.2*,41.8,-8.7,-6.3,-1.1,2.2,76.9*,20.0
CCc1nnc(N/N=C/c2ccc(-c3ccc([N+](=O)[O-])cc3)o2)n1N,39.5,-2.6,4.8,12.2,-16.5,6.0,.,.,.,.
COc1ccc(CC(N)c2csc(NC(=O)c3cc(C(C)(C)C)oc3C)n2)cc1 (configuration not stated),.,.,48.0*,28.3,.,.,29.6,30.1*,40.1,51.0*
CC(C)NC(=O)C1(C)CSCC(=O)N1CCCn1ccnc1 (configuration not stated),.,.,1.0,-3.8,.,.,.,.,.,.
Cc1ccc(CN2C(=O)CSCC2(C)C(=O)NC(C)C)cc1 (configuration not stated),.,.,2.8,-18.5,.,.,.,.,.,.
CN1/C(=C\C=C2/SC(=S)NC2=O)C(C)(C)c2ccccc21,19.8,99.3*,289.5*,109.4*,19.8,95.2*,69.6*,84.9*,84.5*,85.7*
Clc1cccc(Cl)c1CSc1nnc(-c2ccncc2)s1,14.4,-7.1,117.0*,78.5*,-1.1,0.2,128.2*,116.6*,99.6*,74.8*
CC(Oc1ccc(Br)cc1)C(=O)Nc1ccc(S(=O)(=O)N(C)C2CCN(C)CC2)cc1 (configuration not stated),-4.3,40.2,140.2*,99.0*,.,51.0*,140.1*,99.7*,101.8*,82.1*
CC(C)C[C@H](NC(=O)/C=C/[C@H]1O[C@@H](n2ccc(=O)[nH]c2=O)[C@H](O)[C@@H]1O)C(=O)O,.,.,0.6,5.4,.,.,.,.,.,.
CSc1ccccc1C(=O)OCC(=O)NC1CCCCCCC1,.,.,-0.1,-11.8,.,.,.,.,.,.
CSCC[C@H](NC(=O)c1ccc2ccccc2c1)C(=O)N1CCC2(CC1)NCCc1[nH]cnc12,2.4,-12.5,0.1,-16.3,-8.6,-7.3,.,.,.,.
Brc1ccc(Nc2nc(-c3cccnc3)cs2)cc1,59.4,-26.3,-1.5,13.7,-1.5,17.0,.,.,.,.
